C2C12 statin: suppression of simvastatin myotoxicity; C2C12 myotubes + simvastatin, ATP luminescence, 48 h; scaled: DMSO 0, geranylgeraniol control 100; AID 602340; rescue of ATP level, % at 7.49 µM; 330,000 compounds, 0.78% hits;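 active means mean ATP rescue above about 67%, or every replicate alone reaching that limit, limit read from the data, passing the limit was not always enough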;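 further: myotubes were challenged with 10 µM simvastatin during compound exposure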
Cneo AK release: causes C. neoformans cell lysis. lysis activity, % at 15 µM. adenylate kinase release luminescence, 4 h; normalised: neutral wells 0, clomiphene wells 100. 360,000 compounds, 0.2% hits;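 active means mean lysis activity across replicates of at least 80%, whatever share of replicates individually reach that level; inactive means mean lysis activity below 80%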
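Assay system: C. neoformans cells. Amount: yeast cell density of 5 × 10^6 cells/mL. Technique: AK luminescence. Buffer or medium: YPD. Times: static 4 h at 37 °C with compound, 1 h detection. Dosing: single-point compound dose. Read-out: lysis from increased AK signal.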
Mot1-301 SUMO: SUMOylation pathway inhibition by Mot1-301 growth rescue; AID 2716; 320,000 compounds, 1% hits; growth rescue, % at 18.8 µM; S. cerevisiae Mot1-301 growth rescue, ATP luminescence, 38.5C; percent above DMSO median, 100 means doubled;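 active means every valid replicate shows activation above 250% relative to neutral control wells; inactive means the rest, any valid replicate at or below 250%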;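 further: OY570 slx delta 5 strain wells were the positive control but not used for scaling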
Efflux pump mplx: antifungal efflux pump inhibition, Nile Red retention; S. cerevisiae Candida pump triplex; inhibition, % at 10 µM; AID 485275; 330,000 compounds, 0.44% hits;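 active means plate passing quality check with inhibition over a set limit, or well fluorescence over plate mean plus 4 SD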;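 further: Nile Red retained in pooled yeast measured as flow cytometry median fluorescence; 0% = buffer negative control and 100% = Enniatin B positive control; higher means more Nile Red kept so more efflux inhibition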
Yeast cmpd fluor: counter-screen for efflux pump inhibitors: compound fluorescence; fluorescence ratio to DMSO, % at 10 µM; 1,700 compounds, 4% hits; shares compounds with Efflux pump mplx; S. cerevisiae AD/pABC3, flow cytometry;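 active means fluorescence ratio to DMSO above its plate's cutoff, the plate mean ratio plus 5 SD, cut at about 210% in these data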;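 further: unstained yeast with no Nile Red so the signal is compound autofluorescence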
CaMdr1 efflux inh: Candida Mdr1 efflux pump inhibition; shares compounds with Efflux pump mplx; S. cerevisiae AD/CaMDR1, Nile Red efflux, flow cytometry; inhibition, % at 10 µM; 1,700 compounds, 1% hits; in the data active means inhibition above about 26%;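 further: 0% = DMSO vehicle and 100% = reference inhibitor; higher means more Nile Red retained so more efflux inhibition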
Cdr2 pump inh: blocks the Candida albicans Cdr2 efflux pump in yeast; shares compounds with Efflux pump mplx; S. cerevisiae AD/CaCDR2, Nile Red retention, flow cytometry; Nile Red retention ratio vs DMSO, % at 10 µM; 1,700 compounds, 4% hits; AID 588520; in the data active means Nile Red retention ratio vs DMSO above about 190%;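 further: higher ratio means more blocking of Cdr2 efflux of the dye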
Cdr1 pump inh: inhibitors of Candida albicans Cdr1 efflux pump; shares compounds with Efflux pump mplx; S. cerevisiae AD/CaCDR1, Nile Red efflux, flow cytometry; inhibition, % at 10 µM; 1,700 compounds, 1% hits; AID 588522;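 active means inhibition above the screen-wide mean plus twice its standard deviation, cut at about 32% in these data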
Active calls of the source: *; i = inactive; x = not tested or not shown; + = active, no number. Shown are actives, neighbours in structure and some others; about 1.8% of the full set was active somewhere.

SMILES | C2C12 statin | Cneo AK release | Mot1-301 SUMO | Efflux pump mplx | Yeast cmpd fluor | CaMdr1 efflux inh | Cdr2 pump inh | Cdr1 pump inh
CC1CC(=O)N(CC(=O)Nc2ccc3c(c2)OCO3)c2ccccc2S1 (centres undefined) | 14 | 3 | 101 | 0 | 80 | 0 | 89 | 0
COc1ccccc1CCNC(=O)C(=O)NCC1OCCN1S(=O)(=O)c1cccs1 (centres undefined) | 9 | -7 | -3 | 0 | x | x | x | x
CC[C@H](NC(=O)/C=C/[C@H]1O[C@@H](n2cc(C)c(=O)[nH]c2=O)C[C@@H]1O)c1ccccc1 | -4 | -1 | x | x | x | x | x | x
COc1ccc2c(c1)c(/C=C/c1cc[n+](C)cc1)cn2C | -103 | 1 | 7 | 16* | + | 4 | 136 | 6
CC(C)N1C(=O)CC(Nc2ccc(N3CCOCC3)cc2)C1=O (centres undefined) | -22 | -3 | 11 | 0 | x | x | x | x
Cc1ccc(C2=NOC3(CC(=O)N(c4ccc(C)cc4)C3=O)C2)cc1 (centres undefined) | x | x | -29 | 0 | x | x | x | x
C/C=C/c1cnc2c(c1)C(=O)N([C@@H](C)CO)C[C@@H](C)[C@@H](CN(C)C(=O)Nc1ccc(OC)cc1)O2 | 3 | 0 | x | x | x | x | x | x
C=CCNC(=S)NNC(=O)COc1ccc(Cl)cc1Cl | x | x | 21 | 15* | 104 | -1 | 98 | 0
Cc1cc(C)c(S(=O)(=O)N2CCc3ccccc32)c(C)c1 | 1 | -2 | -18 | 0.9* | 207 | 0 | 108 | 0
Cc1cc(F)ccc1S(=O)(=O)Nc1ccc(O)c(Sc2ncn[nH]2)c1 | 35 | 0 | 106 | 0 | 104 | 0 | 100 | 0
COc1ccc(OC)c(S(=O)(=O)Nc2ccc(O)c(Sc3ncn[nH]3)c2)c1 | -7 | -6 | -13 | 0 | 96 | 0 | 93 | 0
C=CCc1cccc(C=Nc2cccn3cc(-c4ccccc4)nc23)c1O | -3 | x | -12 | 0 | x | x | x | x
O=C(Nc1ccc2c(c1)CCC2)c1c(F)cccc1Cl | x | x | -7 | 0 | x | x | x | x
CN(C)S(=O)(=O)Nc1ccc(NS(=O)(=O)N(C)C)c(S(=O)(=O)c2ccccc2)c1 | -5 | 0 | -12 | 0.7* | 106 | 0 | 109 | 0
CCOC(=O)c1c(-c2ccc(OC)cc2)csc1/N=C/C1C(=O)CCCC1=O | x | x | -2 | 0 | x | x | x | x
CC[n+]1c(/C=C/c2ccc(OC)c(OC)c2)ccc2ccccc21 | -20 | -7 | 41 | 0.7* | 177 | 0 | 107 | 0
O=C(N/N=C/c1ccccc1O)c1ccc2c(c1)OCO2 | 20 | -5 | 2 | 0 | x | x | x | x
c1csc(-c2nc3c4ccccc4c4ccccc4c3[nH]2)c1 | 1 | 2 | -16 | 0.4* | 105 | 0 | 91 | 0
O=C(Nc1ccccc1)N1CCC(c2ccccc2)C1 (centres undefined) | -12 | -14 | 22 | 0 | x | x | x | x
CCCSc1nnc(NC(=O)Nc2ccccc2)s1 | x | -5 | 13 | 15* | 113 | 0 | 117 | 0
CC(C)Cn1nc(C(=O)Nc2nnc(C3CC3)s2)c2ccccc2c1=O | 2 | 3 | -3 | 0.9* | 113 | 0 | 116 | 0
Cc1cccc(NC(=S)N(CCN(C)C)Cc2cccs2)c1 | -10 | 1 | 23 | 1.0* | 89 | 0 | 96 | 0
O=C(COC(=O)c1ccc2c(c1)OCCO2)Nc1cccc(S(=O)(=O)N2CCOCC2)c1 | x | x | 11 | 0.5* | 104 | 0 | 105 | 0
COc1cccc2sc(Nc3nnc(-c4cccs4)o3)nc12 | -3 | 2 | 1 | 0.7* | 94 | 0 | 91 | 0
COc1ccc(-n2c(Cc3cccn3C)nnc2SCC(=O)NCCc2ccccc2)cc1 | -4 | 0 | -1 | 6.7* | 103 | 0 | 98 | 0
SMILES | C2C12 statin | Cneo AK release | Mot1-301 SUMO | Efflux pump mplx | Yeast cmpd fluor | CaMdr1 efflux inh | Cdr2 pump inh | Cdr1 pump inh
Cc1ccnc(SC2CC(=O)N(c3ccc(Br)cc3)C2=O)n1 (centres undefined) | 13 | 1 | i | 1.1* | 83 | 0 | 83 | 0
O=C1Nc2ccccc2/C1=C/c1cnc(-c2ccccc2)[nH]1 | 4 | 1 | 125 | 0.8* | 111 | 0 | 435* | 1
COc1ccc(S(=O)(=O)N(C)C[C@H]2Oc3c(NC(=O)NC4CCCCC4)cccc3C(=O)N([C@H](C)CO)C[C@@H]2C)cc1 | 23 | 0 | -1 | 131* | 127 | 28* | 97 | 17
O=C(CSCC(=O)OCC(=O)N1CCN(C(=O)c2ccco2)CC1)Nc1ccc(Cl)cc1 | 6 | 0 | x | x | x | x | x | x
S=c1[nH]nc(-c2cccnc2)n1/N=C/c1ccc(Br)s1 | x | 2 | 6 | 8.0* | 83 | 0 | 93 | 0
Cc1cc(C)nc(NS(=O)(=O)c2ccc(NC(=O)CCC3COc4ccccc4O3)cc2)n1 (centres undefined) | 4 | 2 | 13 | 0 | x | x | x | x
CCC(=O)Nc1c(C#N)c2nc3ccccc3nc2n1C1CCCCC1 | x | x | -18 | 0 | x | x | x | x

Assay outcomes as filed in PubChem.
